Source: ChEMBL document CHEMBL1141405, “Design and synthesis of novel sulfonamide-containing bradykinin hB2 receptor antagonists. 2. Synthesis and structure-activity relationships of alpha,alpha-cycloalkylglycine sulfonamides” (J Med Chem, 2007)

Columns and labels:
B1 bradykinin receptor = biological target: T1, B1 bradykinin receptor (Homo sapiens, UniProt P46663); assay: Binding affinity to human bradykinin B1 receptor
T1 sequence (P46663 whole entry): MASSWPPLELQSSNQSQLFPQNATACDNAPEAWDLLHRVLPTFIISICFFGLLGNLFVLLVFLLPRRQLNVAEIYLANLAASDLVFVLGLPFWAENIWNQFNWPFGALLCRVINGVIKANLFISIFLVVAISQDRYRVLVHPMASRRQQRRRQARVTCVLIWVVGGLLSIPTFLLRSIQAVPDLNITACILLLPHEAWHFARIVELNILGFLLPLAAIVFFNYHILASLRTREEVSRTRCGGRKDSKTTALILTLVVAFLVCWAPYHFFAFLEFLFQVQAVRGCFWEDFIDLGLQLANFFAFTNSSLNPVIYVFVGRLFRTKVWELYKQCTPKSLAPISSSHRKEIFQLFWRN

B2 bradykinin receptor [1] = biological target: T2, B2 bradykinin receptor (Homo sapiens, UniProt P30411); assay: Displacement of [3H]BK from human bradykinin B2 receptor transfected in CHO cells; type: cell-based
T2 sequence (P30411 whole entry): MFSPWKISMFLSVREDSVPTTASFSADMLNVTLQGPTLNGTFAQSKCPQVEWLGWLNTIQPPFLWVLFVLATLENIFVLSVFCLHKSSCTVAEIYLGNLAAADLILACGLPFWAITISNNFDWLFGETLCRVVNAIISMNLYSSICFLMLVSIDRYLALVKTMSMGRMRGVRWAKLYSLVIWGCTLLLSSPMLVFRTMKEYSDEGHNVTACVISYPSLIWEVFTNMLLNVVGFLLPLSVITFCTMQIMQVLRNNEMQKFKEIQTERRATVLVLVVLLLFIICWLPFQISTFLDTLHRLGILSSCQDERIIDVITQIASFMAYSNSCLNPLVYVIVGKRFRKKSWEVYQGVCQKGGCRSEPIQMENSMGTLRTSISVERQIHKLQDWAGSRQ
Summary of the method: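 pKi from inhibition of specific [3H]-BK binding to membrane preparations of CHO cells stably transfected with the human B2 receptor.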

[2] = biological target: T3, B2 bradykinin receptor (Cavia porcellus) (UniProt O70526); assay: Inhibition of BK-induced bronchoconstriction in Dunkin Hartley guinea pig at 300 nmol/kg, it; type: functional; set-up: scale not given: the % may be the effect or the level left
T3 sequence (whole entry): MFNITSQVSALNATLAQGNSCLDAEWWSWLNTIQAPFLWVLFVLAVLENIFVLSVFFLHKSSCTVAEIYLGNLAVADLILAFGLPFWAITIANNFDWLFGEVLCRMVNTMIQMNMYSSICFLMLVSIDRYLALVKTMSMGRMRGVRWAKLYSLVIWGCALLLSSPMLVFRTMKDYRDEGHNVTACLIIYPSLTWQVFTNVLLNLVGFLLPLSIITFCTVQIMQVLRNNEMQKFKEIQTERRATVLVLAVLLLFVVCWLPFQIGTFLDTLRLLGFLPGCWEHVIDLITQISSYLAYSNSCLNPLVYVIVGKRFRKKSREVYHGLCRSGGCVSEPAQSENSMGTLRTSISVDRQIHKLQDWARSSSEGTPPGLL
Summary of the method: (§1)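 Compound was given intratracheally to anaesthetized guinea pigs. Five min later, BK (10 nmol/kg iv) challenge was given and repeated every 30 min for 210 min. Pulmonary insufflation pressure was monitored. Result is Σ%: residual BK response as % of basal, normalized to control at 5–210 min time points, expressed as % of theoretical maximum.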

[3] = biological target: T3, B2 bradykinin receptor (Cavia porcellus); assay: Effect on BK-induced hypotension in Dunkin Hartley guinea pig at 300 nmol/kg, it; type: functional
Summary of the method: as §1, with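 “Blood” for “Pulmonary insufflation”, “each observation” for “5–210 min”, “(5–210 min),” for “points,”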

B2 bradykinin receptor [4] = biological target: T2, B2 bradykinin receptor; assay: Antagonist potency at human bradykinin B2 receptor assessed as effect on inositol monophosphate accumulation in CHOdhfr- cells; type: functional, cell-based; details: read-out: pA2 (converted)
Summary of the method: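 pA2 derived from antagonism of bradykinin-stimulated inositol monophosphate accumulation in CHOdhfr- cells stably transfected with the human B2 receptor.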

[5] = biological target: T3, B2 bradykinin receptor (Cavia porcellus); assay: Effect on BK-induced hypotension in Dunkin Hartley guinea pig at 100 nmol/kg, it; type: functional
Summary of the method: as §1, with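 “Blood” for “Pulmonary insufflation”, “each observation” for “5–210 min”, “(5–210 min),” for “points,”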

[6] = biological target: T3, B2 bradykinin receptor (Cavia porcellus); assay: Inhibition of BK-induced bronchoconstriction in Dunkin Hartley guinea pig at 100 nmol/kg, it; type: functional; set-up: scale not given: the % may be the effect or the level left; summary of the method: as §1
B2 bradykinin receptor [7] = biological target: T4, B2 bradykinin receptor (Cavia porcellus, UniProt O70526); assay: Antagonist potency on BK-induced contraction of guinea pig ileum longitudinal smooth muscle; type: functional, tissue-based; details: read-out: pA2 (converted)
T4 sequence (O70526 whole entry): T3 sequence (whole entry)

Compound | Ki (B1 bradykinin receptor) [nM] | Ki (B2 bradykinin receptor [1]) [nM] | Activity [2] [%] | Activity [3] [%] | Kb (B2 bradykinin receptor [4]) [nM] | Activity [5] [%] | Activity [6] [%] | Kb (B2 bradykinin receptor [7]) [nM]
Cc1cc(C)c2cccc(OCc3c(Cl)ccc(S(=O)(=O)NC4(C(=O)N5CCN(C(=N)NCCCN(C)C)CC5)CCCC4)c3Cl)c2n1 | > 10000 | 0.631 | 24 | 69 | 0.501 |  |  | 
CC(=O)N1CCC(NS(=O)(=O)c2ccc(Cl)c(COc3cccc4c(C)cc(C)nc34)c2Cl)(C(=O)N2CCN(C(=O)[C@@H](N)CCC[N+](C)(C)C)CC2)CC1 | > 10000 | 0.158 |  |  | 1.26 |  |  | 
Cc1cc(C)c2cccc(OCc3c(Cl)ccc(S(=O)(=O)NC4(C(=O)N5CCN(C(=O)CCC[N+](C)(C)C)CC5)CCCC4)c3Cl)c2n1 | > 10000 |  |  |  | 2 | 83 | 65 | 
Cc1cc(C)c2cccc(OCc3c(Cl)ccc(S(=O)(=O)NC4(C(=O)N5CCN(C(=O)C[C@@H](N)CCCNC(=N)N)CC5)CCCC4)c3Cl)c2n1 | > 10000 |  |  |  | 0.794 | 100 | 78 | 
Cc1cc(C)c2cccc(OCc3c(Cl)ccc(S(=O)(=O)NC4(C(=O)N5CCN(C(=O)[C@@H](N)CCCCN(C)C)CC5)CCCC4)c3Cl)c2n1 | > 10000 | 1.58 | 29 | 67 | 0.794 |  |  | 0.158
Cc1cc(C)c2cccc(OCc3c(Cl)ccc(S(=O)(=O)NC4(C(=O)N5CCN(C(=O)C[C@H](CCCN)[N+](C)(C)C)CC5)CCCC4)c3Cl)c2n1 | > 10000 | 0.126 |  |  | 1.26 | 94 | 72 | 
Cc1cc(C)c2cccc(OCc3c(Cl)ccc(S(=O)(=O)NC4(C(=O)N5CCN(C(=O)[C@@H](N)CCC[N+](C)(C)C)CC5)CCCC4)c3Cl)c2n1 | > 10000 | 0.0501 |  |  | 0.501 | 100 | 24 | 
Cc1cc(C)c2cccc(OCc3c(Cl)ccc(S(=O)(=O)NC4(C(=O)N5CCN(C(=O)C[C@@H](N)CCC[N+](C)(C)C)CC5)CCCC4)c3Cl)c2n1 | > 10000 | 0.2 |  |  | 1.58 | 96 | 57 | 
Cc1cc(C)c2cccc(OCc3c(Cl)ccc(S(=O)(=O)NC4(C(=O)N5CCN(C(=O)[C@@H](N)CCC[N+](C)(C)C)CC5)CCSCC4)c3Cl)c2n1 | > 10000 | 0.0501 |  |  | 0.158 | 89 | 59 | 
Cc1cc(C)c2cccc(OCc3c(Cl)ccc(S(=O)(=O)NC4(C(=O)N5CCN(C(=O)[C@H](CCC[N+](C)(C)C)[N+](C)(C)C)CC5)CCCC4)c3Cl)c2n1 | > 10000 | 0.2 |  |  | 2.51 |  |  | 
Cc1cc(C)c2cccc(OCc3c(Cl)ccc(S(=O)(=O)NC(C)(C)C(=O)N4CCN(C(=O)C[C@@H](N)CCCN(C)C)CC4)c3Cl)c2n1 | > 10000 |  | 20 | 63 |  |  |  | 0.1
Cc1cc(C)c2cccc(OCc3c(Cl)ccc(S(=O)(=O)NC4(C(=O)N5CCN(C(=O)[C@H](CCCCNC(=N)N)[N+](C)(C)C)CC5)CCCC4)c3Cl)c2n1 | > 10000 | 0.1 |  |  | 0.631 | 90 | 61 | 
Cc1cc(C)c2cccc(OCc3c(Cl)ccc(S(=O)(=O)NC4(C(=O)N5CCN(C(=O)CCCC[N+](C)(C)C)CC5)CCCC4)c3Cl)c2n1 | > 10000 | 0.251 |  |  | 1.58 |  |  | 
Cc1cc(C)c2cccc(OCc3c(Cl)ccc(S(=O)(=O)NC4(C(=O)N5CCN(C(=O)[C@@H](N)CC[N+](C)(C)C)CC5)CCCC4)c3Cl)c2n1 | > 10000 | 0.316 |  |  | 2 | 87 | 45 | 
Cc1cc(C)c2cccc(OCc3c(Cl)ccc(S(=O)(=O)NC4(C(=O)N5CCN(C(=O)[C@H](CCCN)[N+](C)(C)C)CC5)CCCC4)c3Cl)c2n1 | > 10000 | 0.251 |  |  | 0.501 | 82 | 43 | 
Cc1cc(C)c2cccc(OCc3c(Cl)ccc(S(=O)(=O)NC4(C(=O)N5CCN(C(=O)[C@H](CCCCN(C)C)N(C)C)CC5)CCCC4)c3Cl)c2n1 | > 10000 | 0.2 |  |  | 3.16 |  |  | 
Cc1cc(C)c2cccc(OCc3c(Cl)ccc(S(=O)(=O)NC4(C(=O)N5CCN(C(=O)[C@@H](N)CCCCN)CC5)CCCC4)c3Cl)c2n1 | > 10000 | 0.316 |  |  | 2 |  |  | 
Cc1cc(C)c2cccc(OCc3c(Cl)ccc(S(=O)(=O)NC4(C(=O)N5CCN(C(=O)C[C@@H](N)CCCN)CC5)CCCC4)c3Cl)c2n1 | > 10000 | 0.631 |  |  | 0.501 | 100 | 46 | 
Cc1cc(C)c2cccc(OCc3c(Cl)ccc(S(=O)(=O)NC(C)(C)C(=O)N4CCN(C(=O)[C@@H](N)CCCN(C)C)CC4)c3Cl)c2n1 | > 10000 |  | 39 | 79 |  |  |  | 0.1
Cc1cc(C)c2cccc(OCc3c(Cl)ccc(S(=O)(=O)NC(C)(C)C(=O)N4CCN(C(=O)[C@@H](N)CCCCN(C)C)CC4)c3Cl)c2n1 | > 10000 |  | 37 | 69 |  |  |  | 0.2
Cc1cc(C)c2cccc(OCc3c(Cl)ccc(S(=O)(=O)NC4(C(=O)N5CCN(C(=O)[C@@H](N)CCC[N+](C)(C)C)CC5)CCN(C)CC4)c3Cl)c2n1 | > 10000 | 0.0794 |  |  | 0.251 | 86 | 40 | 
Cc1cc(C)c2cccc(OCc3c(Cl)ccc(S(=O)(=O)NC4(C(=O)N5CCN(C(=O)[C@@H](N)CCCC[N+](C)(C)C)CC5)CCCC4)c3Cl)c2n1 | > 10000 |  |  |  | 1.26 | 94 | 35 | 
Cc1cc(C)c2cccc(OCc3c(Cl)ccc(S(=O)(=O)NC4(C(=O)N5CCN(C(=O)CCCCC[N+](C)(C)C)CC5)CCCC4)c3Cl)c2n1 | > 10000 |  |  |  | 5.01 |  |  | 
Cc1cc(C)c2cccc(OCc3c(Cl)ccc(S(=O)(=O)NC4(C(=O)N5CCN(C(=N)NCCC[N+](C)(C)C)CC5)CCCC4)c3Cl)c2n1 | > 10000 | 0.398 | 17 | 87 | 1.58 |  |  | 
Cc1cc(C)c2cccc(OCc3c(Cl)ccc(S(=O)(=O)NC4(C(=O)N5CCN(C(=O)[C@@H](N)CCC[N+](C)(C)C)CC5)CCNCC4)c3Cl)c2n1 | > 10000 | 0.501 |  |  | 1.58 |  |  | 
Cc1cc(C)c2cccc(OCc3c(Cl)ccc(S(=O)(=O)NC4(C(=O)N5CCN(C(=O)C[N+](C)(C)C)CC5)CCCC4)c3Cl)c2n1 | > 10000 | 0.398 |  |  | 5.01 | 91 | 54 | 
Cc1cc(C)c2cccc(OCc3c(Cl)ccc(S(=O)(=O)NC4(C(=O)N5CCN(C(=O)CCCCCNC(=N)N)CC5)CCCC4)c3Cl)c2n1 | > 10000 | 1.26 |  |  | 2 |  |  | 
Cc1cc(C)c2cccc(OCc3c(Cl)ccc(S(=O)(=O)NC4(C(=O)N5CCN(C(=O)[C@H](CCCC[N+](C)(C)C)[N+](C)(C)C)CC5)CCCC4)c3Cl)c2n1 | > 10000 | 0.2 |  |  | 6.31 |  |  | 
Cc1cc(C)c2cccc(OCc3c(Cl)ccc(S(=O)(=O)NC4(C(=O)N5CCN(C(=O)[C@H](CCCCN)[N+](C)(C)C)CC5)CCCC4)c3Cl)c2n1 | > 10000 |  |  |  | 1.58 | 84 | 39 | 
